Key:
Caspase-1 (Homo sapiens) = target: T1, Caspase-1 (Homo sapiens) (UniProt P29466); assay: Inhibition of recombinant human caspase 1 using WEHDGPKR substrate at up to 20 uM after 3 hrs
T1 sequence (whole entry): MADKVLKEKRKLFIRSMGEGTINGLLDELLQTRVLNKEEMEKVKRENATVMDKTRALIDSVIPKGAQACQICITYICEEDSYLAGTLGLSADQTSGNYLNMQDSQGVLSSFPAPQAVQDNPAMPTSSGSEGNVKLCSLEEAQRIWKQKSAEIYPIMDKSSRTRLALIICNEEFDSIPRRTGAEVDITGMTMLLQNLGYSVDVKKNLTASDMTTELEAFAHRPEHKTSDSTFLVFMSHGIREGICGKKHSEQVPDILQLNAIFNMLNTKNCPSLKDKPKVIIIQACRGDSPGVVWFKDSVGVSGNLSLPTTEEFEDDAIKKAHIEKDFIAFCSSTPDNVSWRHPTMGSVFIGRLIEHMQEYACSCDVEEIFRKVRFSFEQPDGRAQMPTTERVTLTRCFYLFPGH
In short: (§1)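 Outsourced microfluidic protease panel. Compound was preincubated with each protease for 30 min at 25 °C, then peptide substrate was added for 3 h at 25 °C and quenched with SDS/EDTA/iodoacetate. Substrate-to-product conversion was measured on LabChip. Compounds were tested singly in a 12-point 3-fold dilution series, top 20 μM (5 μM for two reference compounds).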

[1] = target: Prothrombin (Homo sapiens) (UniProt P00734); assay: Inhibition of recombinant human thrombin using PRTLT substrate at up to 20 uM after 3 hrs
In short: (§2)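 Each protease was preincubated 30 min at 25 °C with compound in its assay buffer. Peptide substrate was then added and the reaction ran 3 h at 25 °C before quenching with SDS/EDTA/iodoacetate. Substrate-to-product conversion (%) was read by microfluidic electrophoresis. Compounds were tested in singlicate as 12-point 3-fold dilutions from 20 μM to 0.1 nM. IC50 was taken as the concentration giving 50% of no-compound control activity.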

Furin (Homo sapiens) = Furin (Homo sapiens) (UniProt P09958); assay: Inhibition of recombinant human furin using RRVKRSLD substrate at up to 20 uM after 3 hrs; in short: as §2
Chain of Furin (Homo sapiens) (P09958 whole entry): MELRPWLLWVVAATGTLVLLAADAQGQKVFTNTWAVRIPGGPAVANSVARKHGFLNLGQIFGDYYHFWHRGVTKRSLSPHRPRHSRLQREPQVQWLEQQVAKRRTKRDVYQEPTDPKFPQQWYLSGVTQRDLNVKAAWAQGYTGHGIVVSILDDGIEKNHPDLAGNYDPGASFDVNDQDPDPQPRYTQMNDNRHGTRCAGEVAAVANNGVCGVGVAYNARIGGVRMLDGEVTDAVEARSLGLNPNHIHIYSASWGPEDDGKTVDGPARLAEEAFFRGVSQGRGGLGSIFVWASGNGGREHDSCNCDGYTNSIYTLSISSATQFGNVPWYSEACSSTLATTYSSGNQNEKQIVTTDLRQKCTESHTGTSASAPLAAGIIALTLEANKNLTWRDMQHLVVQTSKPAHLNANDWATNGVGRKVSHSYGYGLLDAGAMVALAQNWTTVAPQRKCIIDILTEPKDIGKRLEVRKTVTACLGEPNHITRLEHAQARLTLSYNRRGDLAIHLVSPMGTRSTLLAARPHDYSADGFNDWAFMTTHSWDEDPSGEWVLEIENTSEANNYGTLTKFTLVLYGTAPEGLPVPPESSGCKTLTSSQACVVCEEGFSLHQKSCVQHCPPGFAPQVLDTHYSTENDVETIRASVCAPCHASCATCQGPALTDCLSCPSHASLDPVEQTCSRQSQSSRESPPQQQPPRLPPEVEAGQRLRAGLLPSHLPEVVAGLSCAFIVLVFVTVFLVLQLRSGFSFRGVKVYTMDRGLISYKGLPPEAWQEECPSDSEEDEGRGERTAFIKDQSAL

Caspase-5 (Homo sapiens) = target: T2, Caspase-5 (Homo sapiens) (UniProt P51878); assay: Inhibition of recombinant human caspase 5 using LEHDGP substrate at up to 20 uM after 3 hrs; in short: as §1
T2 sequence (whole entry): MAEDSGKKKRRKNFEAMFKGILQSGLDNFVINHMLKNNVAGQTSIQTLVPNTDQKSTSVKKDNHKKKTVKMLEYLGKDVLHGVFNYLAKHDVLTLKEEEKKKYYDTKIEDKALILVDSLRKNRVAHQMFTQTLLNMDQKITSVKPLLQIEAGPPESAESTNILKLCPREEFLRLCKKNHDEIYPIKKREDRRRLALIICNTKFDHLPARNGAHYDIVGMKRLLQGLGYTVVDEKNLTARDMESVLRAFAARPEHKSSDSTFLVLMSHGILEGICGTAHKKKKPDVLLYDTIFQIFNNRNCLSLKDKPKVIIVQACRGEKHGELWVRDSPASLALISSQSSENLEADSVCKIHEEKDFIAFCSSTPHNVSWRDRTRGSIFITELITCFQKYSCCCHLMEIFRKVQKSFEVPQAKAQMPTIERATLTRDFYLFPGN

[2] = target: Stromelysin-1 (Homo sapiens) (UniProt P08254); assay: Inhibition of recombinant human MMP-3 using GRIGFL substrate up to 20 uM; in short: as §1
Chain of Stromelysin-1 (Homo sapiens) (P08254 100-477 limits assumed): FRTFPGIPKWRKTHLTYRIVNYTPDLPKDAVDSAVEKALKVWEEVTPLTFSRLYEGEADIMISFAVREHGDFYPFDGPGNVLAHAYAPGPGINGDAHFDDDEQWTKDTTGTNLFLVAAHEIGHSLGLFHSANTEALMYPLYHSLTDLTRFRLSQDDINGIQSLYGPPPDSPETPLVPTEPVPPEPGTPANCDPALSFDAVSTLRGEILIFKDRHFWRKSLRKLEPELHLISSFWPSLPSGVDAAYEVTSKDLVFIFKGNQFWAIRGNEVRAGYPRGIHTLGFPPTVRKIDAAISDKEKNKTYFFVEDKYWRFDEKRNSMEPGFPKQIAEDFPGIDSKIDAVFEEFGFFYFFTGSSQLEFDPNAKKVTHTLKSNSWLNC

[3] = target: Cathepsin S (Homo sapiens) (UniProt P25774); assay: Inhibition of recombinant human cathepsin S using RTLTAK substrate at up to 20 uM after 3 hrs; in short: as §2
Chain of Cathepsin S (Homo sapiens) (P25774 115-331 limits assumed): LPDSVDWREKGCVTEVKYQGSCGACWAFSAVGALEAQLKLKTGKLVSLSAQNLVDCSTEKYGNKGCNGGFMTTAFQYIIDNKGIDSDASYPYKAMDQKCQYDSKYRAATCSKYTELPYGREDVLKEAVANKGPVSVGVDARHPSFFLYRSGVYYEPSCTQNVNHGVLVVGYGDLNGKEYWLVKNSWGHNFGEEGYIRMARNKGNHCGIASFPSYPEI

[4] = target: Coagulation factor X (Homo sapiens) (UniProt P00742); assay: Inhibition of recombinant human factor 10a using ALPRTMFIQ substrate at up to 20 uM after 3 hrs; in short: as §2
Chain of Coagulation factor X (Homo sapiens) (P00742 41-179 limits assumed): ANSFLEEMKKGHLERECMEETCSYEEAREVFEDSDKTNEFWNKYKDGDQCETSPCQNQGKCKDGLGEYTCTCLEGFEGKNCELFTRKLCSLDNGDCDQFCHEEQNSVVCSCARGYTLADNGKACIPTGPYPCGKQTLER
Chain of Coagulation factor X (Homo sapiens) (P00742 235-488 limits assumed): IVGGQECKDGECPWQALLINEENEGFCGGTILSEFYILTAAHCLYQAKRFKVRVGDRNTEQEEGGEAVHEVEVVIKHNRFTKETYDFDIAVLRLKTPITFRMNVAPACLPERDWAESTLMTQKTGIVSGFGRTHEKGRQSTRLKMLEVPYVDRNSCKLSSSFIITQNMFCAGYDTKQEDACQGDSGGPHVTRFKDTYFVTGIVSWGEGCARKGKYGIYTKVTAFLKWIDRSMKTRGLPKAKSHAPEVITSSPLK

Collagenase 3 = Collagenase 3 (Homo sapiens, UniProt P45452); assay: Inhibition of full-length recombinant human MMP-13 assessed as bovine type-2 collagen hydrolysis after 22 hrs by fluorescence assay
Caspase-6 (Homo sapiens) = target: T3, Caspase-6 (Homo sapiens) (UniProt P55212); assay: Inhibition of recombinant human caspase 6 using VEHDGG substrate at up to 20 uM after 3 hrs; in short: as §1
T3 sequence (whole entry): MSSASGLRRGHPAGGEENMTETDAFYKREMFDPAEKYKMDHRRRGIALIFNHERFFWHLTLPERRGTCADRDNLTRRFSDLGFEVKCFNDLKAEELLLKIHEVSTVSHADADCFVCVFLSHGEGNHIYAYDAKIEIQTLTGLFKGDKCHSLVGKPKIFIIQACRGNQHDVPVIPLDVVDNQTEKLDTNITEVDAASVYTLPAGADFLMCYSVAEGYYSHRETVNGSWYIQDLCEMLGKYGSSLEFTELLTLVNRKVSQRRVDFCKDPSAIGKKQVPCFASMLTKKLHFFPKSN

[5] = target: Matrix metalloproteinase-9 (Homo sapiens) (UniProt P14780); assay: Inhibition of recombinant human MMP-9 using GRIGFL substrate up to 20 uM; in short: as §1
Chain of Matrix metalloproteinase-9 (Homo sapiens) (P14780 whole entry): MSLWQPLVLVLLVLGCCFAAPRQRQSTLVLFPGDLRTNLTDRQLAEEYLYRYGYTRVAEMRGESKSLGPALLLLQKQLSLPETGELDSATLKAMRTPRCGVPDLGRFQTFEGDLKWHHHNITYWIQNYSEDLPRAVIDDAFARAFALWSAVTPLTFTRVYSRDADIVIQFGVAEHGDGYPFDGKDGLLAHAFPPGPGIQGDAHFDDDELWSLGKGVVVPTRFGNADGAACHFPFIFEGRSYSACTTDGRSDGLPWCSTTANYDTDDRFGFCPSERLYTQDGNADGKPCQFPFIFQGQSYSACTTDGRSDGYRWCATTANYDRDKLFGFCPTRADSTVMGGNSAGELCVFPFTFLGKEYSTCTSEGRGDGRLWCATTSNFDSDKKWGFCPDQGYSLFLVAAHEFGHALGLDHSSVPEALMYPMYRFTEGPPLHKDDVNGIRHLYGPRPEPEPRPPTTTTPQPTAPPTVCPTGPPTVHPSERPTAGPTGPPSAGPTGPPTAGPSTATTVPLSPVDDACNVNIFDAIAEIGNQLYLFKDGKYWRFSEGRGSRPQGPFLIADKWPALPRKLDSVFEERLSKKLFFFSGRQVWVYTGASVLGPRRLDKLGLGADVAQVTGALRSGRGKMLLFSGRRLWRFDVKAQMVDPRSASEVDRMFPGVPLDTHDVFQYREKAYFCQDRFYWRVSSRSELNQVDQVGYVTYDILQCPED

Cytochrome P450 1A2 = target: T4, Cytochrome P450 1A2 (Homo sapiens, UniProt P05177); assay: Inhibition of CYP1A2 (unknown origin) using tacrin substrate; assay type: ADME
T4 sequence (P05177 whole entry): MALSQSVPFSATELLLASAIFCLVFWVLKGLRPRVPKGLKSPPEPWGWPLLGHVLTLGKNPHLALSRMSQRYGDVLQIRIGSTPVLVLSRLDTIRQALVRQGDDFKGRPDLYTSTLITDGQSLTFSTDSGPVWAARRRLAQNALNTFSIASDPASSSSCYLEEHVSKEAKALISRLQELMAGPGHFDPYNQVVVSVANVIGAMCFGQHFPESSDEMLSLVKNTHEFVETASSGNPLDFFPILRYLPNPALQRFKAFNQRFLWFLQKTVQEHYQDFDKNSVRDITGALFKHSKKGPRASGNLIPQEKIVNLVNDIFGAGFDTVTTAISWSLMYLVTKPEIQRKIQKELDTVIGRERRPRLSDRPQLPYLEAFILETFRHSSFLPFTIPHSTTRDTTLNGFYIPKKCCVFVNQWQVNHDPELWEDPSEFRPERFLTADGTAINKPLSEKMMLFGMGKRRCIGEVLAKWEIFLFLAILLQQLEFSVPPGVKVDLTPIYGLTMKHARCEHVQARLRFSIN
In short: (§3)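 Human liver microsomes with probe substrate and an NADPH-regenerating system in 0.1 M potassium phosphate pH 7.4 at 37 °C, run in duplicate. Inhibitor at 0–20 μM (0–2.5 μM for one compound), eight concentrations. Reactions were stopped with acetonitrile/formic acid containing isotope-labelled internal standard, and metabolite area ratios were compared with and without inhibitor. IC50 was taken by linear interpolation between bracketing concentrations.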

Cytochrome P450 2D6 = Cytochrome P450 2D6 (Homo sapiens, UniProt P10635); assay: Inhibition of CYP2D6 (unknown origin) using dextromethophan substrate; assay type: ADME; in short: as §3
Chain of Cytochrome P450 2D6 (P10635 whole entry): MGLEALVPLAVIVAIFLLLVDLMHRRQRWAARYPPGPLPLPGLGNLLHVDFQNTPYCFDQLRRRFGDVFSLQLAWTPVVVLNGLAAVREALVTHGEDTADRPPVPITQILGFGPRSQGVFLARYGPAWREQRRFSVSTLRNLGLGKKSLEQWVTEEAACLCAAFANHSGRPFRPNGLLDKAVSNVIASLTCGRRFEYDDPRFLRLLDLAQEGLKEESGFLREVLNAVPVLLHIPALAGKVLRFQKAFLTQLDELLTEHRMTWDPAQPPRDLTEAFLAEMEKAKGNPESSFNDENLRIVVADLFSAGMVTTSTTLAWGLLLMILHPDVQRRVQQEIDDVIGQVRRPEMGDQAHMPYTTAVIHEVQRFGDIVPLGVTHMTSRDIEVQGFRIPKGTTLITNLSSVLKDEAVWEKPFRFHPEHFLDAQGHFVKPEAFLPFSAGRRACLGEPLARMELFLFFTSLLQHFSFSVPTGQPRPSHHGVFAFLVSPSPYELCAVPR

Cytochrome P450 2C9 = Cytochrome P450 2C9 (Homo sapiens, UniProt P11712); assay: Inhibition of CYP2C9 (unknown origin) using diclofenac substrate; assay type: ADME; in short: as §3
Chain of Cytochrome P450 2C9 (P11712 whole entry): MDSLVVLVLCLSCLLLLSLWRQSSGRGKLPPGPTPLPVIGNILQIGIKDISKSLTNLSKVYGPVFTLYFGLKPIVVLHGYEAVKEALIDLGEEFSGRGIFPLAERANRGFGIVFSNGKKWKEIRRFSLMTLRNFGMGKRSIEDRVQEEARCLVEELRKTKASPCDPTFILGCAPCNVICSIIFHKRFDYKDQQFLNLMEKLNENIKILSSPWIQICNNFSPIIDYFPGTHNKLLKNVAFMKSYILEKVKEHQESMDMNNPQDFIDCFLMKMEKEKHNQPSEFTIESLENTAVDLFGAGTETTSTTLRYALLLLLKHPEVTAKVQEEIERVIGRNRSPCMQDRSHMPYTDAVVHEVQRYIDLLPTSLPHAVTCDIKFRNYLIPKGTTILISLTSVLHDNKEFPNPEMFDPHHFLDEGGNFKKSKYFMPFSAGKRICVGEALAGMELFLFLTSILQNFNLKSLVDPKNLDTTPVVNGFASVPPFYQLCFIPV

Cytochrome P450 2C19 = Cytochrome P450 2C19 (Homo sapiens, UniProt P33261); assay: Inhibition of CYP2C19 (unknown origin) using (S)-mephentoin substrate; assay type: ADME; in short: as §3
Chain of Cytochrome P450 2C19 (P33261 whole entry): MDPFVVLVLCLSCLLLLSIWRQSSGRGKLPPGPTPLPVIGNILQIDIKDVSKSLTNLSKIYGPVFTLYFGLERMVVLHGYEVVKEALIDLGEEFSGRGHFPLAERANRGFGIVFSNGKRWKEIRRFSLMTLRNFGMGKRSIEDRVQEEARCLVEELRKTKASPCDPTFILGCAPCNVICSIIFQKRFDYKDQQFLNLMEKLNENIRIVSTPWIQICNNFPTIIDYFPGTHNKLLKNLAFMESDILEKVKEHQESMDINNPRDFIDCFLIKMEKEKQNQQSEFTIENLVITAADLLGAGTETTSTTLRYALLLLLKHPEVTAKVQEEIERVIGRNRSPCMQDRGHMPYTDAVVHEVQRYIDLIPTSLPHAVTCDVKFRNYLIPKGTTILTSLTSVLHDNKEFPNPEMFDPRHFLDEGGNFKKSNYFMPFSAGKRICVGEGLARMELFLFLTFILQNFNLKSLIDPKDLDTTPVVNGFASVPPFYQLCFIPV

Structure (SMILES)	inhibition (Caspase-1 (Homo sapiens))	inhibition [1]	inhibition (Furin (Homo sapiens))	inhibition (Caspase-5 (Homo sapiens))	inhibition [2]	inhibition [3]	inhibition [4]	inhibition (Collagenase 3)	inhibition (Caspase-6 (Homo sapiens))	inhibition [5]	IC50 (Cytochrome P450 1A2)	IC50 (Cytochrome P450 2D6)	IC50 (Cytochrome P450 2C9)	IC50 (Collagenase 3)	IC50 (Cytochrome P450 2C19)
Cc1ccc(CSc2nc(O)c3c(n2)CCC3)cc1	< 10%	< 10%	< 10%	> 10%	> 10%	< 10%	< 10%	Dose-dependent effect	< 10%	> 10%	–	–	–	–	–
Oc1nc(SCc2ccc(Cl)cc2)nc2c1CCC2	< 10%	< 10%	< 10%	< 10%	> 10%	< 10%	< 10%	Dose-dependent effect	< 10%	> 10%	8.6 µM	> 20 µM	19 µM	0.7 µM	6.5 µM
Cn1c(=O)n(Cc2ccc(C(=O)O)cc2)c(=O)c2cc(C#CCc3ccccc3)ccc21	–	–	–	–	–	–	–	–	–	–	> 2.5 µM	> 2.5 µM	> 2.5 µM	–	> 2.5 µM
Cc1cc(CNC(=O)c2cc(C(=O)NCc3ccc(F)c(C)c3)ncn2)ccc1F	–	–	–	–	–	–	–	–	–	–	> 20 µM	> 20 µM	> 20 µM	–	> 20 µM
COC(=O)c1ccc(CSc2nc3c(c(=O)[nH]2)CCC3)cc1	< 10%	< 10%	< 10%	< 10%	> 10%	< 10%	< 10%	–	< 10%	> 10%	> 20 µM	> 20 µM	> 20 µM	2.3 µM	> 20 µM

Reference: ChEMBL document CHEMBL3352788, “Characterization of selective exosite-binding inhibitors of matrix metalloproteinase 13 that prevent articular cartilage degradation in vitro” (J Med Chem, 2014)
